Experiments:
5637 = experiment: Antiproliferative activity against human 5637 cells assessed as cell growth inhibition incubated for 6 days by celltiter-glo assay; type: functional; details: Homo sapiens, 5637, 144 h; time 6 day
Procedure, shortened: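 Cells seeded in 384-well plates and held 24 h, then treated in duplicate with a 20-point two-fold dilution series (≤29 μM top dose, ≤0.15% DMSO) for 6 days. CellTiter-Glo luminescence read on Day 0 and Day 6. 4-parameter fit; curves QC'd for population doubling ≥1.5. gIC50 = concentration at the midpoint between the DMSO and T0 values.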

HCC1143 = experiment: Antiproliferative activity against human HCC1143 cells assessed as cell growth inhibition viability incubated for 6 days by celltiter-glo assay; type: functional; details: HCC1143, 144 h, time 6 day
Procedure, shortened: (§1)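 Cells were seeded in 384-well plates and incubated 24 h, then treated in duplicate with a 20-point, 2-fold dilution series (top dose ≤29 μM, ≤0.15% DMSO) for 6 days. CellTiter-Glo luminescence was read on day 0 and day 6. A 4-parameter fit was used, and curves needed at least 1.5 population doublings. gIC50 is the midpoint of the growth window between DMSO and T0.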

HCC70 = experiment: Antiproliferative activity against human HCC70 cells assessed as cell growth inhibition incubated for 6 days by celltiter-glo assay; type: functional; details: HCC70, 144 h, time 6 day; procedure, shortened: as §1
HT-1376 = experiment: Antiproliferative activity against human HT-1376 cells assessed as cell growth inhibition incubated for 6 days by celltiter-glo assay; type: functional; details: HT-1376, 144 h, time 6 day; procedure, shortened: as §1
J82 = experiment: Antiproliferative activity against human J82 cells assessed as cell growth inhibition incubated for 6 days by celltiter-glo assay; type: functional; details: J82, 144 h, time 6 day
Procedure, shortened: (§2)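 Cells seeded in 384-well plates at an optimized density and held 24 h. Day 0: treated in duplicate with a 20-point two-fold series (top dose ≤29 μM, ≤0.15% DMSO) and incubated 6 days. CellTiter-Glo luminescence read at Day 0 and Day 6. Four-parameter fit. gIC50 = midpoint of the growth window between DMSO and T0. Curves required ≥1.5 population doublings.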

JM1 = experiment: Antiproliferative activity against human JM1 cells assessed as cell growth inhibition incubated for 6 days by celltiter-glo assay; type: functional; details: JM1, 144 h, time 6 day; procedure, shortened: as §2
JVM-2 = experiment: Antiproliferative activity against human JVM-2 cells assessed as cell growth inhibition incubated for 6 days by celltiter-glo assay; type: functional; details: JVM-2, 144 h, time 6 day; procedure, shortened: as §2
LN-229 = experiment: Antiproliferative activity against human LN-229 cells assessed as cell growth inhibition incubated for 6 days by celltiter-glo assay; type: functional; details: LN-229, 144 h, time 6 day; procedure, shortened: as §2
Maver1 = experiment: Antiproliferative activity against human MAVER-1 cells assessed as cell growth inhibition incubated for 6 days by celltiter-glo assay; type: functional; details: Maver1, 144 h, time 6 day; procedure, shortened: as §2
MDA-MB-231 = experiment: Antiproliferative activity against human MDA-MB-231 cells assessed as cell growth inhibition incubated for 6 days by celltiter-glo assay; type: functional; details: MDA-MB-231, 144 h, time 6 day; procedure, shortened: as §2
MDA-MB-468 = experiment: Antiproliferative activity against human MDA-MB-468 cells assessed as cell growth inhibition incubated for 6 days by celltiter-glo assay; type: functional; details: MDA-MB-468, 144 h, time 6 day; procedure, shortened: as §2
NCI-H526 = experiment: Antiproliferative activity against human NCI-H526 cells assessed as cell growth inhibition incubated for 6 days by celltiter-glo assay; type: functional; details: NCI-H526, 144 h, time 6 day; procedure, shortened: as §2
[1] = Antiproliferative activity against human PER-403 cells assessed as cell growth inhibition incubated for 6 days by celltiter-glo assay; type: functional; details: PER-403, 144 h, time 6 day; procedure, shortened: as §2
[2] = Antiproliferative activity against human PER-624 cells assessed as cell growth inhibition incubated for 6 days by celltiter-glo assay; type: functional; details: PER-624, 144 h, time 6 day; procedure, shortened: as §2
[3] = Antiproliferative activity against human PER-704 cells assessed as cell growth inhibition incubated for 6 days by celltiter-glo assay; type: functional; details: PER-704, 144 h, time 6 day; procedure, shortened: as §2
Pfeiffer = experiment: Antiproliferative activity against human Pfeiffer cells assessed as cell growth inhibition incubated for 6 days by celltiter-glo assay; type: functional; details: 144 h, time 6 day; procedure, shortened: as §2
RCK8 = experiment: Antiproliferative activity against human RCK8 cells assessed as cell growth inhibition incubated for 6 days by celltiter-glo assay; type: functional; details: RCK8, 144 h, time 6 day; procedure, shortened: as §2
RL = experiment: Antiproliferative activity against human RL cells assessed as cell growth inhibition incubated for 6 days by celltiter-glo assay; type: functional; details: 144 h, time 6 day; procedure, shortened: as §2
SF-295 = experiment: Antiproliferative activity against human SF-295 cells assessed as cell growth inhibition incubated for 6 days by celltiter-glo assay; type: functional; details: SF-295, 144 h, time 6 day; procedure, shortened: as §2
SF-539 = experiment: Antiproliferative activity against human SF-539 cells assessed as cell growth inhibition incubated for 6 days by celltiter-glo assay; type: functional; details: SF-539, 144 h, time 6 day; procedure, shortened: as §2
SK-BR-3 = experiment: Antiproliferative activity against human SK-BR-3 cells assessed as cell growth inhibition incubated for 6 days by celltiter-glo assay; type: functional; details: SK-BR-3, 144 h, time 6 day; procedure, shortened: as §2
SU-DHL-2 = experiment: Antiproliferative activity against human SUDHL2 cells assessed as cell growth inhibition incubated for 6 days by celltiter-glo assay; type: functional; details: SU-DHL-2, 144 h, time 6 day; procedure, shortened: as §2
SU-DHL-6 = experiment: Antiproliferative activity against human SU-DHL-6 cells assessed as cell growth inhibition incubated for 6 days by celltiter-glo assay; type: functional; details: SU-DHL-6, 144 h, time 6 day; procedure, shortened: as §2
SU-DHL-8 = experiment: Antiproliferative activity against human SU-DHL-8 cells assessed as cell growth inhibition incubated for 6 days by celltiter-glo assay; type: functional; details: SU-DHL-8, 144 h, time 6 day; procedure, shortened: as §2
SW780 = experiment: Antiproliferative activity against human SW780 cells assessed as cell growth inhibition incubated for 6 days by celltiter-glo assay; type: functional; details: SW780, 144 h, time 6 day; procedure, shortened: as §2
T-24 = experiment: Antiproliferative activity against human T24 cells assessed as cell growth inhibition incubated for 6 days by celltiter-glo assay; type: functional; details: T-24, 144 h, time 6 day; procedure, shortened: as §2
U2932 = experiment: Antiproliferative activity against human U2932 cells assessed as cell growth inhibition incubated for 6 days by celltiter-glo assay; type: functional; details: U2932, 144 h, time 6 day; procedure, shortened: as §2
U-2940 = experiment: Antiproliferative activity against human U-2940 cells assessed as cell growth inhibition incubated for 6 days by celltiter-glo assay; type: functional; details: U-2940, 144 h, time 6 day; procedure, shortened: as §2
U-87 MG = experiment: Antiproliferative activity against human U-87 MG cells assessed as cell growth inhibition incubated for 6 days by celltiter-glo assay; type: functional, U-87MG ATCC; details: 144 h, time 6 day; procedure, shortened: as §2
UMUC3 = experiment: Antiproliferative activity against human UMUC3 cells assessed as cell growth inhibition incubated for 6 days by celltiter-glo assay; type: functional; details: UMUC3, 144 h, time 6 day; procedure, shortened: as §2
WSUDLCL2 = experiment: Antiproliferative activity against human WSUDLCL2 cells assessed as cell growth inhibition incubated for 6 days by celltiter-glo assay; type: functional; details: WSUDLCL2, 144 h, time 6 day; procedure, shortened: as §2
WSU-NHL = experiment: Antiproliferative activity against human WSU-NHL cells assessed as cell growth inhibition incubated for 6 days by celltiter-glo assay; type: functional; details: 144 h, time 6 day; procedure, shortened: as §2
Z-138 = experiment: Antiproliferative activity against human Z138 cells assessed as cell growth inhibition incubated for 6 days by celltiter-glo assay; type: functional; details: Z-138, 144 h, time 6 day; procedure, shortened: as §2
ZR-75-1 = experiment: Antiproliferative activity against human ZR-75-1 cells assessed as cell growth inhibition incubated for 6 days by celltiter-glo assay; type: functional; details: ZR-75-1, 144 h, time 6 day; procedure, shortened: as §2

Question: For `CC(=O)N1CCC(Nc2cc(C(=O)NC[C@H](O)CN3CCc4ccccc4C3)ncn2)CC1` [PEMRAMETOSTAT], which GI50 5637 is on record?
Answer: Its GI50 is 69 nM.

Question: What about the GI50 (HCC1143) of the same compound?
Answer: The GI50 was 246 nM.

Question: What about the GI50 (HCC70) of the same compound?
Answer: The GI50 was 130 nM.

Question: And the GI50 (HT-1376)?
Answer: The GI50 was 17600 nM.

Question: And the GI50 (J82)?
Answer: The GI50 was 29300 nM.

Question: And the GI50 (JM1)?
Answer: The GI50 was 79 nM.

Question: And the GI50 (JVM-2)?
Answer: Its GI50 is 9 nM.

Question: What about the GI50 (LN-229) of the same compound?
Answer: Its GI50 is 254 nM.

Question: What about the GI50 (Maver1) of the same compound?
Answer: The GI50 was 85 nM.

Question: What about the GI50 (MDA-MB-231) of the same compound?
Answer: The GI50 was 544 nM.

Question: And the GI50 (MDA-MB-468)?
Answer: The GI50 was 57 nM.

Question: And the GI50 (NCI-H526)?
Answer: Its GI50 is 275 nM.

Question: And the GI50 [1]?
Answer: The GI50 was 38 nM.

Question: And the GI50 [2]?
Answer: The GI50 was 524 nM.

Question: What about the GI50 [3] of the same compound?
Answer: Its GI50 is 658 nM.

Question: What about the GI50 (Pfeiffer) of the same compound?
Answer: Its GI50 is 421 nM.

Question: And the GI50 (RCK8)?
Answer: Its GI50 is 529 nM.

Question: And the GI50 (RL)?
Answer: The GI50 was 14 nM.

Question: What about the GI50 (SF-295) of the same compound?
Answer: The GI50 was 24700 nM.

Question: And the GI50 (SF-539)?
Answer: Its GI50 is 61 nM.

Question: What about the GI50 (SK-BR-3) of the same compound?
Answer: Its GI50 is 73 nM.

Question: And the GI50 (SU-DHL-2)?
Answer: The GI50 was 28 nM.

Question: What about the GI50 (SU-DHL-6) of the same compound?
Answer: Its GI50 is 4 nM.

Question: And the GI50 (SU-DHL-8)?
Answer: The GI50 was 53 nM.

Question: What about the GI50 (SW780) of the same compound?
Answer: The GI50 was 290 nM.

Question: And the GI50 (T-24)?
Answer: The GI50 was 765 nM.

Question: What about the GI50 (U2932) of the same compound?
Answer: The GI50 was 53 nM.

Question: And the GI50 (U-2940)?
Answer: Its GI50 is 10200 nM.

Question: What about the GI50 (U-87 MG) of the same compound?
Answer: Its GI50 is 40 nM.

Question: What about the GI50 (UMUC3) of the same compound?
Answer: The GI50 was 29300 nM.

Question: And the GI50 (WSUDLCL2)?
Answer: Its GI50 is 82 nM.

Question: And the GI50 (WSU-NHL)?
Answer: The GI50 was 8 nM.

Question: And the GI50 (Z-138)?
Answer: The GI50 was 4 nM.

Question: What about the GI50 (ZR-75-1) of the same compound?
Answer: Its GI50 is 11000 nM.

Question: Which results are given for `O=C(NC[C@H](O)CN1CCc2ccccc2C1)c1ccnc(NC2CCC2)c1`?
Answer: GI50 5637: 143 nM; GI50 (HCC1143): 509 nM; GI50 (HCC70): 522 nM; GI50 (HT-1376): 13100 nM; GI50 (J82): 20900 nM; GI50 (JM1): 76 nM; GI50 (JVM-2): 172 nM; GI50 (LN-229): 1150 nM; GI50 (Maver1): 133 nM; GI50 (MDA-MB-231): 2930 nM; GI50 (MDA-MB-468): 585 nM; GI50 (NCI-H526): 138 nM; GI50 [1]: 29 nM; GI50 [2]: 526 nM; GI50 [3]: 375 nM; GI50 (Pfeiffer): 352 nM; GI50 (RCK8): 2110 nM; GI50 (RL): 1430 nM; GI50 (SF-295): 9840 nM; GI50 (SF-539): 75 nM; GI50 (SK-BR-3): 131 nM; GI50 (SU-DHL-2): 86 nM; GI50 (SU-DHL-6): 13 nM; GI50 (SU-DHL-8): 1220 nM; GI50 (SW780): 451 nM; GI50 (T-24): 650 nM; GI50 (U2932): 336 nM; GI50 (U-2940): 2350 nM; GI50 (U-87 MG): 127 nM; GI50 (UMUC3): 19200 nM; GI50 (WSUDLCL2): 651 nM; GI50 (WSU-NHL): 76 nM; GI50 (Z-138): 14 nM; GI50 (ZR-75-1): 2620 nM
